Results reported in ChEMBL document CHEMBL1149675, “Structure-activity relationship of chalcones and related derivatives as ligands for detecting of beta-amyloid plaques in the brain” (Bioorg Med Chem, 2007).
Activity calls are given as the source filed them. The calls are words filed in the database; no cut-off is given here.

System: Brain
Test: Biodistribution in ddY mouse brain at 4.2 to 6.3 kBq, iv after 2 mins
Assay type: ADME, organism-based
Details: in vivo
Summary of the method: (§1)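 [125I]-labelled ligand in saline with 10% ethanol, given by tail-vein injection to normal ddY mice (5 weeks old, 23–25 g). Mice killed at set times post-injection. Organs removed and weighed, radioactivity gamma-counted, expressed as % injected dose per gram. Mean (SD) of five mice per time point.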
With CN(C)c1ccc(/C=C/C(=O)c2ccc([125I])s2)cc1 the Drug uptake was 2.46 % ID/g.

Biological target: not listed separately
Test: Displacement of [125I]DMIC from amyloid beta 1-42 aggregates
Set-up: species or system Homo sapiens
Details: not given
With CN(C)c1ccc(/C=C/C(=O)c2ccc(I)s2)o1 the Ki was 1610 nM.
O=C(/C=C/c1ncc[nH]1)c1ccc(I)cc1 gave a Ki of 797 nM.
Work on O=C(/C=C/c1cccs1)c1ccc(I)cc1 yielded a Ki of 102 nM.
Molecule Nc1ccc(C(=O)/C=C/c2ccc(Br)s2)cc1 has a Ki of 476 nM.
O=C(/C=C/c1ccco1)c1ccc(I)cc1 gave a Ki of 908 nM.
With O=C(/C=C/c1ccsc1)c1ccc(I)cc1 the Ki was 93 nM.
In the case of CN(C)c1ccc(C(=O)/C=C/c2ccc(I)cc2)cc1, the Ki is reported as 13.3 nM.
With CNc1ccc(C(=O)/C=C/c2ccc(Br)s2)cc1 the Ki was 198 nM.
Work on CN(C)c1ccc(/C=C/C(=O)c2ccc(I)s2)cc1 yielded a Ki of 3.9 nM.
Molecule O=C(/C=C/c1ccoc1)c1ccc(I)cc1 has a Ki of 125 nM.
For CNc1ccc(/C=C/C(=O)c2ccc(I)s2)cc1, the Ki was 14.1 nM.
For Nc1c(/N=N/c2ccc(-c3ccc(/N=N/c4cc(S(=O)(=O)O)c5ccccc5c4N)cc3)cc2)cc(S(=O)(=O)O)c2ccccc12 [CONGO RED], the Ki was > 10000 nM.
CN(C)c1ccc(C(=O)/C=C/c2ccc(Br)s2)cc1 showed a Ki of 106 nM.
In the case of O=C(/C=C/c1nccs1)c1ccc(I)cc1, the Ki is reported as > 10000 nM.
Molecule CN(C)c1ccc(/C=C/C(=O)c2ccc(Br)o2)s1 has a Ki of 2650 nM.
In the case of CN(C)c1ccc(/C=C/C(=O)c2ccc(Br)o2)o1, the Ki is reported as > 10000 nM.
With CN(C)c1ccc(/C=C/C(=O)c2ccc(I)s2)s1 the Ki was 137 nM.
Work on CN(C)c1ccc(/C=C/C(=O)c2ccc(I)cc2)o1 yielded a Ki of 1130 nM.
Work on Nc1ccc(C(=O)/C=C/c2ccc(I)cc2)cc1 yielded a Ki of 248 nM.
In the case of Cc1ccc2c(c1)sc(-c1ccc(N(C)C)cc1)[n+]2C [THIOFLAVIN T], the Ki is reported as > 10000 nM.
Work on O=C(/C=C/c1ccccc1)c1ccc(I)cc1 yielded a Ki of 151 nM.
For CN(C)c1ccc(/C=C/C(=O)c2ccc(I)cc2)s1, the Ki was 113 nM.
With CNc1ccc(C(=O)/C=C/c2ccc(I)cc2)cc1 the Ki was 23.9 nM.
Work on Nc1ccc(/C=C/C(=O)c2ccc(I)s2)cc1 yielded a Ki of 121 nM.
With CN(C)c1ccc(/C=C/C(=O)c2ccc(Br)o2)cc1 the Ki was 126 nM.

Organism: Mus musculus
Test: Binding affinity for beta amyloid plaques in Alzheimer's mouse model brain
Details: not given
Summary of the method: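 Paraffin sections, 5 µm, of formaldehyde-fixed Alzheimer's model mouse brain. Deparaffinised, held in PBS 30 min, stained with compound at 100 µM in 50% ethanol, washed in PBS 15 min, then mounted. Fluorescence read by confocal microscopy at 458 excitation and 540–580 emission. Serial sections immunostained for β-amyloid with DAB.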
In the case of CN(C)c1ccc(/C=C/C(=O)c2ccc(I)s2)cc1, the Activity is reported as “Active”.

System: Brain
Test: Biodistribution in ddY mouse brain at 4.2 to 6.3 kBq, iv after 60 mins
Assay type: ADME, organism-based
Details: in vivo, 1 h
Summary of the method: as §1
CN(C)c1ccc(/C=C/C(=O)c2ccc([125I])s2)cc1 gave a Drug uptake of 0.21 % ID/g.

System: Brain
Test: Biodistribution in ddY mouse brain at 4.2 to 6.3 kBq, iv after 30 mins
Assay type: ADME, organism-based
Details: in vivo, 0.5 h
Summary of the method: as §1
With CN(C)c1ccc(/C=C/C(=O)c2ccc([125I])s2)cc1 the Drug uptake was 0.31 % ID/g.

System: Brain
Test: Biodistribution in ddY mouse brain at 4.2 to 6.3 kBq, iv after 10 mins
Assay type: ADME, organism-based
Details: in vivo
Summary of the method: as §1
Work on CN(C)c1ccc(/C=C/C(=O)c2ccc([125I])s2)cc1 yielded a Drug uptake of 0.75 % ID/g.
